Activity calls are given as the source filed them. The rule behind the calls is not given here.
How the values were obtained:
MCF7 = assay: Growth inhibition of human MCF7 cells after 48 hrs by MTT assay; format: functional; conditions: MCF7, 48 h
Summary of the method: (§1)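 Proliferation read-out; GI50 taken as the concentration giving 50% reduction of cancer cell proliferation.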

A549 = assay: Growth inhibition of human A549 cells after 48 hrs by MTT assay; format: functional; conditions: A549, 48 h; summary of the method: as §1
HepG2 [1] = assay: Growth inhibition of human HepG2 cells after 48 hrs by MTT assay; format: functional; conditions: HepG2, 48 h; summary of the method: as §1
HeLa [2] = assay: Growth inhibition of human HeLa cells after 48 hrs by MTT assay; format: functional; summary of the method: as §1
HeLa [3] = assay: Cell cycle arrest in human HeLa cells assessed as accumulation at S phase at 0.020 uM after 24 hrs by propidium iodide staining based flow cytometric analysis (reference value: 17.46%); format: functional
Summary of the method: (§2)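 HepG2 and HeLa cells were exposed to 0, 0.020, 0.040, 0.060, 0.080 or 0.10 µM for 6, 12 or 24 h. DNA content was stained with propidium iodide and analysed by flow cytometry to give the percentage of cells in G0/G1, S and G2/M phases; sub-G1 cells were also recorded.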

HeLa [4] = assay: Cell cycle arrest in human HeLa cells assessed as accumulation at S phase at 0.060 uM after 24 hrs by propidium iodide staining based flow cytometric analysis (reference value: 17.46%); format: functional; summary of the method: as §2
HeLa [5] = assay: Cell cycle arrest in human HeLa cells assessed as accumulation at S phase at 0.080 uM after 24 hrs by propidium iodide staining based flow cytometric analysis (reference value: 17.46%); format: functional; summary of the method: as §2
HepG2 [6] = assay: Cell cycle arrest in human HepG2 cells assessed as accumulation at G0/G1 phase at 0.020 uM after 24 hrs by propidium iodide staining based flow cytometric analysis (reference value: 55.63%); format: functional; summary of the method: as §2
HepG2 [7] = assay: Cell cycle arrest in human HepG2 cells assessed as accumulation at G2/M phase at 0.040 uM after 24 hrs by propidium iodide staining based flow cytometric analysis (reference value: 20.17%); format: functional; summary of the method: as §2
HepG2 [8] = assay: Cell cycle arrest in human HepG2 cells assessed as accumulation at G2/M phase at 0.060 uM after 24 hrs by propidium iodide staining based flow cytometric analysis (reference value: 20.17%); format: functional; summary of the method: as §2
HeLa [9] = assay: Induction of apoptosis in human HeLa cells assessed as early apoptotic cells at 0.040 uM after 24 hrs by Annexin V-FITC/propidium iodide staining based flow cytometric analysis (reference value: 6.17%); format: functional
Summary of the method: (§3)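 HepG2 and HeLa cells were exposed to 0, 0.02, 0.040, 0.060, 0.080 and 0.10 µM for 6, 12 and 24 h. Cells were double-stained with Annexin V-FITC/PI and read by flow cytometry. Apoptotic rate was the percentage of FITC-positive cells, counting early plus late apoptotic.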

HeLa [10] = assay: Induction of apoptosis in human HeLa cells assessed as necrotic cells at 0.040 uM after 24 hrs by Annexin V-FITC/propidium iodide staining based flow cytometric analysis (reference value: 0.242%); format: functional; summary of the method: as §3
HeLa [11] = assay: Induction of apoptosis in human HeLa cells assessed as early apoptotic cells at 0.060 uM after 24 hrs by Annexin V-FITC/propidium iodide staining based flow cytometric analysis (reference value: 6.17%); format: functional; summary of the method: as §3
HeLa [12] = assay: Induction of apoptosis in human HeLa cells assessed as necrotic cells at 0.080 uM after 24 hrs by Annexin V-FITC/propidium iodide staining based flow cytometric analysis (reference value: 0.242%); format: functional; summary of the method: as §3
HeLa [13] = assay: Induction of apoptosis in human HeLa cells assessed as viable cells at 0.10 uM after 24 hrs by Annexin V-FITC/propidium iodide staining based flow cytometric analysis (reference value: 88.6%); format: functional; conditions: read-out: Activity; summary of the method: as §3
HepG2 [14] = assay: Induction of apoptosis in human HepG2 cells assessed as necrotic cells at 0.040 uM after 24 hrs by Annexin V-FITC/propidium iodide staining based flow cytometric analysis (reference value: 0.270%); format: functional; summary of the method: as §3
HepG2 [15] = assay: Induction of apoptosis in human HepG2 cells assessed as viable cells at 0.080 uM after 24 hrs by Annexin V-FITC/propidium iodide staining based flow cytometric analysis (reference value: 94.5%); format: functional; conditions: HepG2, 24 h, read-out: Activity; summary of the method: as §3
HepG2 [16] = assay: Induction of apoptosis in human HepG2 cells assessed as late apoptotic cells at 0.10 uM after 24 hrs by Annexin V-FITC/propidium iodide staining based flow cytometric analysis (reference value: 2.93%); format: functional; summary of the method: as §3
HepG2 [17] = assay: Induction of apoptosis in human HepG2 cells assessed as necrotic cells at 0.10 uM after 24 hrs by Annexin V-FITC/propidium iodide staining based flow cytometric analysis (reference value: 0.270%); format: functional; summary of the method: as §3
HeLa [18] = assay: Antitumor activity against human HeLa cells xenografted in nude mouse assessed as tumor volume at 20 mg/kg, ip after 14 days (reference value: 2292.17 mm3); format: functional
Tubulin (Homo sapiens) = Tubulin (Homo sapiens) (UniProt P68371+Q9H4B7+P0DPH7+P68366+Q13509+Q71U36+P04350+Q3ZCM7+P07437+P68363+Q9BQE3+Q6PEY2+Q13885+Q9BVA1+Q9BUF5); assay: Inhibition of tubulin polymerization in human HeLa cells assessed as abnormal microtubule network formation at 0.04 to 0.1 uM after 12 hrs by DAPI staining based immunofluorescence confocal laser scanning microscopic analysis; format: cell-based
Mus musculus [19] = assay: Hepatotoxicity in nude mouse xenografted with human HeLa cells assessed as cellular inflammatory infiltration in liver at 10 to 20 mg/kg, ip after 14 days by hematoxylin and eosin staining based microscopic analysis; format: toxicity, organism-based; conditions: in vivo, 336 h
Summary of the method: (§4)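 HeLa xenograft nude mice with tumours near 100 mm³, randomised to four groups of 28 mice in total. Dosing was intraperitoneal: vehicle, CA-4 10 mg/kg, or test compound at 10 or 20 mg/kg, continued for 14 days. Heart, liver, kidney and spleen were then H&E-stained and examined for inflammatory infiltration, edema, necrosis and cell morphology.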

Mus musculus [20] = assay: Nephrotoxicity in nude mouse xenografted with human HeLa cells assessed as cellular inflammatory infiltration in kidney at 10 to 20 mg/kg, ip after 14 days by hematoxylin and eosin staining based microscopic analysis; format: toxicity, organism-based; conditions: in vivo, 336 h
Mus musculus [21] = assay: Nephrotoxicity in nude mouse xenografted with human HeLa cells assessed as edema in kidney at 10 to 20 mg/kg, ip after 14 days by hematoxylin and eosin staining based microscopic analysis; format: toxicity, organism-based; conditions: in vivo, 336 h
Mus musculus [22] = assay: Toxicity in nude mouse xenografted with human HeLa cells assessed as edema in spleen at 10 to 20 mg/kg, ip after 14 days by hematoxylin and eosin staining based microscopic analysis; format: organism-based; conditions: in vivo, 336 h
Mus musculus [23] = assay: Hepatotoxicity in nude mouse xenografted with human HeLa cells assessed as necrosis in liver at 10 to 20 mg/kg, ip after 14 days by hematoxylin and eosin staining based microscopic analysis; format: toxicity, organism-based; conditions: in vivo, 336 h; summary of the method: as §4
Mus musculus [24] = assay: Cardiotoxicity in nude mouse xenografted with human HeLa cells assessed as necrosis in heart at 10 to 20 mg/kg, ip after 14 days by hematoxylin and eosin staining based microscopic analysis; format: toxicity, organism-based; conditions: in vivo, 336 h
Summary of the method: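 Excised tumours and heart, liver, kidney and spleen were H&E-stained and examined microscopically. Tumour scoring covered cell arrangement and necrosis. Organ scoring covered inflammatory infiltration, edema, necrosis and cell morphology.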

Mus musculus [25] = assay: Toxicity in nude mouse xenografted with human HeLa cells assessed as ulceration at 10 to 20 mg/kg, ip after 14 days; format: organism-based; conditions: in vivo, 336 h

Question: How did the GI50 (MCF7) turn out when `COc1cccc(C2=NN(C(=O)c3ccc(C)nc3)C(c3cn(C)c4ccc(OC)cc34)C2)c1` (stereo not drawn) was run?
Answer: 90 nM

Question: And the GI50 (A549)?
Answer: 590 nM

Question: And the GI50 (HepG2 [1])?
Answer: 29 nM

Question: What about the GI50 (HeLa [2]) of the same compound?
Answer: 34 nM

Question: And the Activity (HeLa [3])?
Answer: 9.62%

Question: And the Activity (HeLa [4])?
Answer: 16.47%

Question: What about the Activity (HeLa [5]) of the same compound?
Answer: 9.17%

Question: What about the Activity (HepG2 [6]) of the same compound?
Answer: 41.26%

Question: And the Activity (HepG2 [7])?
Answer: 30.26%

Question: And the Activity (HepG2 [8])?
Answer: 41.92%

Question: What about the Activity (HeLa [9]) of the same compound?
Answer: 11%

Question: What about the Activity (HeLa [10]) of the same compound?
Answer: 0.512%

Question: And the Activity (HeLa [11])?
Answer: 26.1%

Question: What about the Activity (HeLa [12]) of the same compound?
Answer: 1.02%

Question: What about the viability at 0.1 µM (HeLa [13]) of the same compound?
Answer: 58.2%

Question: And the Activity (HepG2 [14])?
Answer: 2.2%

Question: What about the viability at 0.08 µM (HepG2 [15]) of the same compound?
Answer: 81.4%

Question: What about the Activity (HepG2 [16]) of the same compound?
Answer: 8.33%

Question: What about the Activity (HepG2 [17]) of the same compound?
Answer: 2.46%

Question: And the Activity (HeLa [18])?
Answer: 881.93 mm3

Question: What about the inhibition (Tubulin (Homo sapiens)) of the same compound?
Answer: Active

Question: What about the Activity (Mus musculus [19]) of the same compound?
Answer: Non-Toxic

Question: What about the Activity (Mus musculus [20]) of the same compound?
Answer: Non-Toxic

Question: What about the Activity (Mus musculus [21]) of the same compound?
Answer: Non-Toxic

Question: And the Activity (Mus musculus [22])?
Answer: Non-Toxic

Question: And the Activity (Mus musculus [23])?
Answer: Non-Toxic

Question: And the Activity (Mus musculus [24])?
Answer: Non-Toxic

Question: And the Activity (Mus musculus [25])?
Answer: Non-Toxic
